Measured values taken from ChEMBL document CHEMBL5329156, “Discovery and development of novel substituted monohydrazides as potent antifungal agents” (RSC Med Chem, 2023).
In brackets after ≈: the same amount, converted by molar mass. Activity calls are given as the source filed them. The rule behind the calls is not given here.

What was measured:
Candida albicans [1] = assay: Antifungal activity against Candida albicans ATCC 10231 assessed as fungal growth inhibition by double dilution method; assay type: functional
How it was run: (§1)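 Broth microdilution after CLSI M27-A3/M38-A2 with minor changes. Single colony grown overnight in YPD at 35 °C, 200 rpm. Compound final range 0.06-31.3 µg/mL; incubated 48 h at 35 °C.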

Candida albicans [2] = assay: Antifungal activity against Candida albicans ATCC 64124 assessed as fungal growth inhibition by double dilution method; assay type: functional
How it was run: (§2)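 Broth microdilution after CLSI M27-A3/M38-A2 with minor modifications. A single colony was grown overnight in YPD at 35 °C with shaking at 200 rpm. Cells were mixed 1:1 with compound (final 0.06-31.3 µg/mL, from DMSO stocks) and incubated 48 h at 35 °C.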

Candida albicans [3] = assay: Antifungal activity against itraconazole/fluconazole susceptible Candida albicans ATCC MYA-2876 assessed as fungal growth inhibition by double dilution method; assay type: functional; how it was run: as §2
Candida albicans [4] = assay: Antifungal activity against itraconazole/fluconazole resistant Candida albicans ATCC 90819 assessed as fungal growth inhibition by double dilution method; assay type: functional; how it was run: as §2
Candida albicans [5] = assay: Antifungal activity against itraconazole/fluconazole susceptible Candida albicans ATCC MYA-2310 assessed as fungal growth inhibition by double dilution method; assay type: functional; how it was run: as §2
Candida albicans [6] = assay: Antifungal activity against itraconazole/fluconazole resistant Candida albicans ATCC MYA-1237 assessed as fungal growth inhibition by double dilution method; assay type: functional; how it was run: as §2
Candida albicans [7] = assay: Antifungal activity against itraconazole/fluconazole resistant Candida albicans ATCC MYA-1003 assessed as fungal growth inhibition by double dilution method; assay type: functional; how it was run: as §2
Nakaseomyces glabratus [8] = assay: Antifungal activity against Candida glabrata ATCC 2001 assessed as fungal growth inhibition by double dilution method; assay type: functional; how it was run: as §1
Pichia kudriavzevii [9] = assay: Antifungal activity against Pichia kudriavzevii ATCC 6258 assessed as fungal growth inhibition by double dilution method; assay type: functional; how it was run: as §1
Nakaseomyces glabratus [10] = assay: Antifungal activity against Candida glabrata ATCC 22019 assessed as fungal growth inhibition by double dilution method; assay type: functional; how it was run: as §1
[Candida] auris [11] = Antifungal activity against Candida auris AR Bank # 0384 assessed as fungal growth inhibition by double dilution method; assay type: functional; settings: Candidozyma auris; how it was run: as §1
[Candida] auris [12] = Antifungal activity against Candida auris AR Bank # 0390 assessed as fungal growth inhibition by double dilution method; assay type: functional; settings: Candidozyma auris; how it was run: as §1
Cryptococcus neoformans = assay: Antifungal activity against Cryptococcus neoformans ATCC MYA-895 assessed as fungal growth inhibition by double dilution method; assay type: functional; how it was run: as §1
Aspergillus terreus = assay: Antifungal activity against Aspergillus terreus ATCC MYA-3633 assessed as fungal growth inhibition by double dilution method; assay type: functional
Aspergillus fumigatus [13] = assay: Antifungal activity against Aspergillus fumigatus NRRL 163 assessed as fungal growth inhibition by double dilution method; assay type: functional
Aspergillus flavus = assay: Antifungal activity against Aspergillus flavus ATCC MYA-3631 assessed as fungal growth inhibition by double dilution method; assay type: functional
Aspergillus nidulans = assay: Antifungal activity against Aspergillus nidulans ATCC 38163 assessed as fungal growth inhibition by double dilution method; assay type: functional
Aspergillus fumigatus [14] = assay: Antifungal activity against Aspergillus fumigatus NRRL 5109 assessed as fungal growth inhibition by double dilution method; assay type: functional
Aspergillus fumigatus [15] = assay: Antifungal activity against Aspergillus fumigatus NRRL 6113 assessed as fungal growth inhibition by double dilution method; assay type: functional
[Candida] auris [16] = Antifungal activity against Candida auris AR Bank # 381 assessed as fungal growth inhibition by double dilution method; assay type: functional; settings: Candidozyma auris; how it was run: as §1
[Candida] auris [17] = Antifungal activity against Candida auris AR Bank # 382 assessed as fungal growth inhibition by double dilution method; assay type: functional; settings: Candidozyma auris; how it was run: as §1
[Candida] auris [18] = Antifungal activity against Candida auris AR Bank # 383 assessed as fungal growth inhibition by double dilution method; assay type: functional; settings: Candidozyma auris; how it was run: as §1
[Candida] auris [19] = Antifungal activity against Candida auris AR Bank # 384 assessed as fungal growth inhibition by double dilution method; assay type: functional; settings: Candidozyma auris; how it was run: as §1
[Candida] auris [20] = Antifungal activity against Candida auris AR Bank # 385 assessed as fungal growth inhibition by double dilution method; assay type: functional; settings: Candidozyma auris; how it was run: as §1
[Candida] auris [21] = Antifungal activity against Candida auris AR Bank # 386 assessed as fungal growth inhibition by double dilution method; assay type: functional; settings: Candidozyma auris; how it was run: as §1
[Candida] auris [22] = Antifungal activity against Candida auris AR Bank # 387 assessed as fungal growth inhibition by double dilution method; assay type: functional; settings: Candidozyma auris; how it was run: as §1
[Candida] auris [23] = Antifungal activity against Candida auris AR Bank # 388 assessed as fungal growth inhibition by double dilution method; assay type: functional; settings: Candidozyma auris; how it was run: as §1
[Candida] auris [24] = Antifungal activity against Candida auris AR Bank # 389 assessed as fungal growth inhibition by double dilution method; assay type: functional; settings: Candidozyma auris; how it was run: as §1
[Candida] auris [25] = Antifungal activity against Candida auris AR Bank # 390 assessed as fungal growth inhibition by double dilution method; assay type: functional; settings: Candidozyma auris; how it was run: as §1
Candida duobushaemulonii [26] = assay: Antifungal activity against Candida duobushaemulonii AR Bank # 391 assessed as fungal growth inhibition by double dilution method; assay type: functional; settings: Candidozyma duobushaemuli; how it was run: as §1
Candida duobushaemulonii [27] = assay: Antifungal activity against Candida duobushaemulonii AR Bank # 392 assessed as fungal growth inhibition by double dilution method; assay type: functional; settings: Candidozyma duobushaemuli; how it was run: as §1
[Candida] haemuloni [28] = Antifungal activity against Candida haemulonii AR Bank # 393 assessed as fungal growth inhibition by double dilution method; assay type: functional; settings: Candidozyma haemuli; how it was run: as §1
Candida duobushaemulonii [29] = assay: Antifungal activity against Candida duobushaemulonii AR Bank # 394 assessed as fungal growth inhibition by double dilution method; assay type: functional; settings: Candidozyma duobushaemuli; how it was run: as §1
[Candida] haemuloni [30] = Antifungal activity against Candida haemulonii AR Bank # 395 assessed as fungal growth inhibition by double dilution method; assay type: functional; settings: Candidozyma haemuli; how it was run: as §1
Kodamaea ohmeri = assay: Antifungal activity against Kodamaea ohmeri AR Bank # 396 assessed as fungal growth inhibition by double dilution method; assay type: functional; how it was run: as §1
Pichia kudriavzevii [31] = assay: Antifungal activity against Pichia kudriavzevii AR Bank # 397 assessed as fungal growth inhibition by double dilution method; assay type: functional; how it was run: as §1
Clavispora lusitaniae = assay: Antifungal activity against Clavispora lusitaniae AR Bank # 398 assessed as fungal growth inhibition by double dilution method; assay type: functional; how it was run: as §1
Saccharomyces cerevisiae [32] = assay: Antifungal activity against Saccharomyces cerevisiae AR Bank # 399 assessed as fungal growth inhibition by double dilution method; assay type: functional; how it was run: as §1
Saccharomyces cerevisiae [33] = assay: Antifungal activity against Saccharomyces cerevisiae AR Bank # 400 assessed as fungal growth inhibition by double dilution method; assay type: functional; how it was run: as §1
Candida albicans [34] = assay: Antibiofilm activity against Candida albicans ATCC 10231 assessed as reduction in biofilm production at 1.96 to 3.9 microg/ml by biofilm formation assay; assay type: functional, organism-based; settings: dose 1.96-3.9 µg/ml

SMILES | MIC (Candida albicans [1]) | MIC (Candida albicans [2]) | MIC (Candida albicans [3]) | MIC (Candida albicans [4]) | MIC (Candida albicans [5]) | MIC (Candida albicans [6]) | MIC (Candida albicans [7]) | MIC (Nakaseomyces glabratus [8]) | MIC (Pichia kudriavzevii [9]) | MIC (Nakaseomyces glabratus [10]) | MIC ([Candida] auris [11]) | MIC ([Candida] auris [12]) | MIC (Cryptococcus neoformans) | MIC (Aspergillus terreus) | MIC (Aspergillus fumigatus [13]) | MIC (Aspergillus flavus) | MIC (Aspergillus nidulans) | MIC (Aspergillus fumigatus [14]) | MIC (Aspergillus fumigatus [15]) | MIC ([Candida] auris [16]) | further results
O=C(NNc1cc(F)ccc1F)c1ccccn1 | 0.12 µg/mL (≈ 0.482 µM) | 1.95 µg/mL (≈ 7.82 µM) | 3.9 µg/mL (≈ 15.6 µM) | 0.98 µg/mL (≈ 3.93 µM) | 1.95 µg/mL (≈ 7.82 µM) | 1.95 µg/mL (≈ 7.82 µM) | 0.98 µg/mL (≈ 3.93 µM) | 3.9 µg/mL (≈ 15.6 µM) | 0.24 µg/mL (≈ 0.963 µM) | 3.9 µg/mL (≈ 15.6 µM) | 0.24 µg/mL (≈ 0.963 µM) | 0.98 µg/mL (≈ 3.93 µM) | 0.49 µg/mL (≈ 1.97 µM) | 0.98 µg/mL (≈ 3.93 µM) | > 31.3 µg/mL | 3.9 µg/mL (≈ 15.6 µM) | 0.49 µg/mL (≈ 1.97 µM) | 15.6 µg/mL (≈ 62.6 µM) | > 31.3 µg/mL | 1.95 µg/mL (≈ 7.82 µM) | MIC ([Candida] auris [17]): 0.24 µg/mL (≈ 0.963 µM); MIC ([Candida] auris [18]): 0.49 µg/mL (≈ 1.97 µM); MIC ([Candida] auris [19]): 1.95 µg/mL (≈ 7.82 µM); MIC ([Candida] auris [20]): 0.49 µg/mL (≈ 1.97 µM); MIC ([Candida] auris [21]): 0.12 µg/mL (≈ 0.482 µM); MIC ([Candida] auris [22]): 0.49 µg/mL (≈ 1.97 µM); MIC ([Candida] auris [23]): 0.49 µg/mL (≈ 1.97 µM); MIC ([Candida] auris [24]): 0.49 µg/mL (≈ 1.97 µM); MIC ([Candida] auris [25]): 0.98 µg/mL (≈ 3.93 µM); MIC (Candida duobushaemulonii [26]): 0.49 µg/mL (≈ 1.97 µM); MIC (Candida duobushaemulonii [27]): 0.24 µg/mL (≈ 0.963 µM); MIC ([Candida] haemuloni [28]): 0.98 µg/mL (≈ 3.93 µM); MIC (Candida duobushaemulonii [29]): 0.24 µg/mL (≈ 0.963 µM); MIC ([Candida] haemuloni [30]): 0.24 µg/mL (≈ 0.963 µM); MIC (Kodamaea ohmeri): 0.12 µg/mL (≈ 0.482 µM); MIC (Pichia kudriavzevii [31]): 0.24 µg/mL (≈ 0.963 µM); MIC (Clavispora lusitaniae): 0.49 µg/mL (≈ 1.97 µM); MIC (Saccharomyces cerevisiae [32]): 1.95 µg/mL (≈ 7.82 µM); MIC (Saccharomyces cerevisiae [33]): 1.95 µg/mL (≈ 7.82 µM); Activity (Candida albicans [34]): inactive
O=C(NNc1ccc(Cl)cc1)c1ccccn1 | 0.12 µg/mL (≈ 0.484 µM) | 0.98 µg/mL (≈ 3.96 µM) | 1.95 µg/mL (≈ 7.87 µM) | 0.24 µg/mL (≈ 0.969 µM) | 0.98 µg/mL (≈ 3.96 µM) | 0.98 µg/mL (≈ 3.96 µM) | 0.98 µg/mL (≈ 3.96 µM) | 1.95 µg/mL (≈ 7.87 µM) | 1.95 µg/mL (≈ 7.87 µM) | 3.9 µg/mL (≈ 15.7 µM) | 1.95 µg/mL (≈ 7.87 µM) | 1.95 µg/mL (≈ 7.87 µM) | 0.49 µg/mL (≈ 1.98 µM) | 3.9 µg/mL (≈ 15.7 µM) | > 31.3 µg/mL | 31.3 µg/mL (≈ 126 µM) | 0.49 µg/mL (≈ 1.98 µM) | 7.8 µg/mL (≈ 31.5 µM) | 15.6 µg/mL (≈ 63 µM) | 1.95 µg/mL (≈ 7.87 µM) | MIC ([Candida] auris [17]): 3.9 µg/mL (≈ 15.7 µM); MIC ([Candida] auris [18]): 1.95 µg/mL (≈ 7.87 µM); MIC ([Candida] auris [19]): 1.95 µg/mL (≈ 7.87 µM); MIC ([Candida] auris [20]): 1.95 µg/mL (≈ 7.87 µM); MIC ([Candida] auris [21]): 0.98 µg/mL (≈ 3.96 µM); MIC ([Candida] auris [22]): 1.95 µg/mL (≈ 7.87 µM); MIC ([Candida] auris [23]): 1.95 µg/mL (≈ 7.87 µM); MIC ([Candida] auris [24]): 0.98 µg/mL (≈ 3.96 µM); MIC ([Candida] auris [25]): 1.95 µg/mL (≈ 7.87 µM); MIC (Candida duobushaemulonii [26]): 0.98 µg/mL (≈ 3.96 µM); MIC (Candida duobushaemulonii [27]): 0.98 µg/mL (≈ 3.96 µM); MIC ([Candida] haemuloni [28]): 0.49 µg/mL (≈ 1.98 µM); MIC (Candida duobushaemulonii [29]): 0.4 µg/mL (≈ 1.61 µM); MIC ([Candida] haemuloni [30]): 0.12 µg/mL (≈ 0.484 µM); MIC (Kodamaea ohmeri): 0.24 µg/mL (≈ 0.969 µM); MIC (Pichia kudriavzevii [31]): 0.24 µg/mL (≈ 0.969 µM); MIC (Clavispora lusitaniae): 0.98 µg/mL (≈ 3.96 µM); MIC (Saccharomyces cerevisiae [32]): 0.98 µg/mL (≈ 3.96 µM); MIC (Saccharomyces cerevisiae [33]): 0.98 µg/mL (≈ 3.96 µM); Activity (Candida albicans [34]): Active
